# According to article PMC3992716 (European journal of pharmacology, 2013):
# How the values were obtained:
# α2(2)β2(2)α5 = α2(2)β2(2)α5 (Homo sapiens, UniProt P17787+P30532+Q15822); experiment: two-electrode voltage clamp, Xenopus oocytes, agonist-evoked response; type: cell-based
# α4(2)β2(2)α5 [1] = target: T1, α4(2)β2(2)α5 (Homo sapiens, UniProt P17787+P30532+P43681); experiment: cell-based
# α4β2α6β2β3 [2] = target: T2, α4β2α6β2β3 (Homo sapiens, UniProt P17787+P43681+Q05901+Q15825); experiment: cell-based
# T2 sequence (P43681 27-627): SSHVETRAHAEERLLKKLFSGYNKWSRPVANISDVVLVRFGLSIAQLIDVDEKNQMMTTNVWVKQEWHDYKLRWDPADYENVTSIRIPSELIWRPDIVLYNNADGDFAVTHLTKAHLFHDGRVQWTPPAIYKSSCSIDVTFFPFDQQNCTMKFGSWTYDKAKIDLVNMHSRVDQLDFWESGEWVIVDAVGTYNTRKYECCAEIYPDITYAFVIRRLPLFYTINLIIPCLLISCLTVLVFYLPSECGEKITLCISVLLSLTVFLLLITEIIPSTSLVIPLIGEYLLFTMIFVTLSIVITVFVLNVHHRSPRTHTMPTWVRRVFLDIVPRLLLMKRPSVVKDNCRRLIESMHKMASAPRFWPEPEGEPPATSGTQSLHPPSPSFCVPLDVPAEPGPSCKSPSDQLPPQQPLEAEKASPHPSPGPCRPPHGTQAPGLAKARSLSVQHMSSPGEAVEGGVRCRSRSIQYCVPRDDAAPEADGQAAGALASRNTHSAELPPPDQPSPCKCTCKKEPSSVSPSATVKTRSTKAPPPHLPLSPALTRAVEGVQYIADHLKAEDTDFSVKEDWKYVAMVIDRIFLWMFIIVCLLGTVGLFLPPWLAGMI
# T2 sequence (P17787 26-502): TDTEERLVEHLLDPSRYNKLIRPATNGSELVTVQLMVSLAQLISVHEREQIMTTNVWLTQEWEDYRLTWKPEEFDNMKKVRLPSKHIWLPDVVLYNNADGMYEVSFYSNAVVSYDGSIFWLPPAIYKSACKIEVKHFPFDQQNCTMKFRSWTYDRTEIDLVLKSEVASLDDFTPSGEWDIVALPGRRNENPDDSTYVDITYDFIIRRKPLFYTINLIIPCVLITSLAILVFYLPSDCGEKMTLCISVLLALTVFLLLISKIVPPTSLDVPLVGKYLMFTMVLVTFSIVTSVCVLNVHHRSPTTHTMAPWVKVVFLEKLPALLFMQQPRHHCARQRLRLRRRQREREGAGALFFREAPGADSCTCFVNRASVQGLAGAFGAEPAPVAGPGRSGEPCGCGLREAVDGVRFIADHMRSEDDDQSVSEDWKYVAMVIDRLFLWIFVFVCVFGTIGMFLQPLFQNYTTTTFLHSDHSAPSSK
# T2 sequence (Q15825 26-494): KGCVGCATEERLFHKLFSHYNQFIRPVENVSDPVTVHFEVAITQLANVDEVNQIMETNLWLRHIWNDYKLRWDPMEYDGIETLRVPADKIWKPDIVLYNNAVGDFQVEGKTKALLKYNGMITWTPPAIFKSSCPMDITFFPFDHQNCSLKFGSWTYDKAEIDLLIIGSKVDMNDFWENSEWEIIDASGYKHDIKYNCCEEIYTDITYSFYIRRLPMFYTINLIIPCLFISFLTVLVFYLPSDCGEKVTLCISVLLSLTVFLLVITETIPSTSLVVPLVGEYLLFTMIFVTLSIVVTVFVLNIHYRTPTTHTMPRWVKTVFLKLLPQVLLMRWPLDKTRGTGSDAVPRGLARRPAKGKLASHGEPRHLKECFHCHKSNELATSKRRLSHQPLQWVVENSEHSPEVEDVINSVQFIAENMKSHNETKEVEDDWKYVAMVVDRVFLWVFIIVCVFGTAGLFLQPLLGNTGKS
# T2 sequence (Q05901 22-458): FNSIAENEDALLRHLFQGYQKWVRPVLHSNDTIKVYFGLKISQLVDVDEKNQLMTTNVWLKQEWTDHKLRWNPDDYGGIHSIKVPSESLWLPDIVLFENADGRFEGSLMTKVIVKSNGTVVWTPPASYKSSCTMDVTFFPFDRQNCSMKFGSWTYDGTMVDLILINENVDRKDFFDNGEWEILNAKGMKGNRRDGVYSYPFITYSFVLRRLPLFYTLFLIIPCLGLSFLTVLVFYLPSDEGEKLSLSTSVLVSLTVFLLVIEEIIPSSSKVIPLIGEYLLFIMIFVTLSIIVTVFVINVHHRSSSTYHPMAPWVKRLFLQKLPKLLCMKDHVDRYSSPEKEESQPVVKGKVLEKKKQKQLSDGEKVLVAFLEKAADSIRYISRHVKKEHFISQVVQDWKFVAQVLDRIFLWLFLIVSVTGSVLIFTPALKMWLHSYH
# α4β2α6β2β3 [3] = target: T2, α4β2α6β2β3; type: cell-based
# In short: (§1)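 Xenopus oocytes defolliculated with collagenase, clamped at −60 mV and perfused with Ringer's containing 1 μM atropine. Rising test compound concentrations were co-applied with control ACh (100 μM for α4(2)β2(2)α5, 30 μM for α4β2α6β2β3), alternating with ACh alone; fresh cells were used if ACh controls fell below 75%. Peak currents were normalised to the preceding ACh control.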
# α4(2)β2(2)α5 [4] = target: T1, α4(2)β2(2)α5; type: cell-based
# In short: as §1
# T1 sequence (P43681 27-627): as the sequence (P43681 27-627) above
# T1 sequence (P17787 26-502): as the sequence (P17787 26-502) above
# T1 sequence (P30532 23-468): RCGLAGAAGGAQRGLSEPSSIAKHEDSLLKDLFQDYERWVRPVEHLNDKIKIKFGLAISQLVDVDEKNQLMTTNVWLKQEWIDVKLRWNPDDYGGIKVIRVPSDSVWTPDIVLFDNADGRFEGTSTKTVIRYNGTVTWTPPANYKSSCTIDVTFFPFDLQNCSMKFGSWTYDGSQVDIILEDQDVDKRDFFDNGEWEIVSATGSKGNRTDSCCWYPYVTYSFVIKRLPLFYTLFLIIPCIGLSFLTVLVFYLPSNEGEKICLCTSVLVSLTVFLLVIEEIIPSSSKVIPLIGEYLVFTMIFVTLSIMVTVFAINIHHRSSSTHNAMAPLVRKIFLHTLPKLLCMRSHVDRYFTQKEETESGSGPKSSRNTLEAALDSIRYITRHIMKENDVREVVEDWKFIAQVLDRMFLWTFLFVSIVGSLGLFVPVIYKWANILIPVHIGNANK
# Chain of α2(2)β2(2)α5 (Q15822 27-529): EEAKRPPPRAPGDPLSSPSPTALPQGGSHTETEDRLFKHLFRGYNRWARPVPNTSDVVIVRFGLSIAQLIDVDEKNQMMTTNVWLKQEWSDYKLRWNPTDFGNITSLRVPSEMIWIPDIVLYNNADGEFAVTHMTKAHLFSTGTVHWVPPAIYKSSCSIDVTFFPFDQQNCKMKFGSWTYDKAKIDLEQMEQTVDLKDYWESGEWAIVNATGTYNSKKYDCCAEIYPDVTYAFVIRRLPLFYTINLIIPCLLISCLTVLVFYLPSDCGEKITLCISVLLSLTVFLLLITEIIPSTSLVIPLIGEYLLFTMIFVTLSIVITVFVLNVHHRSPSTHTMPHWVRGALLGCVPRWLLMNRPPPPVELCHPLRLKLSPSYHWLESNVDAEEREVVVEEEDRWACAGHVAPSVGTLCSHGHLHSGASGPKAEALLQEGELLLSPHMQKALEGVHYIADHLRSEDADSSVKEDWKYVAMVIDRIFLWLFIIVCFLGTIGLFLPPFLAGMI
# Chain of α2(2)β2(2)α5 (P17787 26-502): as the sequence (P17787 26-502) above
# Chain of α2(2)β2(2)α5 (P30532 23-468): as the sequence (P30532 23-468) above
compound,measurement,setting,value
CN1CCC[C@H]1c1cccnc1 [nicotine],EC50,α2(2)β2(2)α5,1.6 ± 0.2 µM
CCOc1cncc(/C=C/CCNC)c1 [TC-2559],EC50,α2(2)β2(2)α5,6.2 ± 1 µM
same,EC50,α4(2)β2(2)α5 [1],1.6 ± 0.3 µM
same,EC50,α4β2α6β2β3 [2],1.7 ± 0.3 µM
"CNC1(C)C2CCC(C2)C1(C)C (stereo not drawn) [R(-)Mecamylamine, N-2,3,3-tetramethylbicyclo[2.2.1]heptan-2-amine]",IC50,α4β2α6β2β3 [3],13 ± 5 µM
same,IC50,α4(2)β2(2)α5 [4],35 ± 5 µM
"CN[C@@]1(C)[C@@H]2CC[C@@H](C2)C1(C)C [S(+)Mecamylamine, N-2,3,3-tetramethylbicyclo[2.2.1]heptan-2-amine]",IC50,α4β2α6β2β3 [3],14 ± 7 µM
same,IC50,α4(2)β2(2)α5 [4],12 ± 1 µM
